In the library only some 1.5% were active in any assay of this set; here they are far more common.
C2C12 statin – protects C2C12 myotubes from simvastatin toxicity; ATP luminescence, 48 h; scaled: DMSO 0, geranylgeraniol control 100; rescue of ATP level, % at 7.49 µM; actives 0.78% (n = 330,000); AID 602340;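 active = mean ATP rescue above about 67%, or every replicate alone reaching that limit, limit read from the data, passing the limit was not always enough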;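 note: myotubes were challenged with 10 µM simvastatin during compound exposure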
Mot1-301 SUMO – blocks SUMOylation pathway, rescuing yeast Mot1-301 growth | S. cerevisiae Mot1-301 growth rescue, ATP luminescence, 38.5C; percent above DMSO median, 100 means doubled | growth rescue, % at 18.8 µM | actives 1% (n = 320,000);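 active = every valid replicate shows activation above 250% relative to neutral control wells; inactive = the rest, any valid replicate at or below 250%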
Cneo AK release – Cryptococcus neoformans lysis via adenylate kinase release; actives 0.2% (n = 360,000); lysis activity, % at 15 µM; C. neoformans lysis, adenylate kinase release luminescence, 4 h; normalised: neutral wells 0, clomiphene wells 100;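 active = mean lysis activity across replicates of at least 80%, whatever share of replicates individually reach that level; inactive = mean lysis activity below 80%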
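Material – log-phase Cryptococcus neoformans yeast cells · Input – 5 × 10^6 yeast cells/mL · Medium – fresh YPD growth medium · Doses – single compound concentration per well · Timing – static 4 h at 37 °C with compound, 1 h detection · Detection – adenylate kinase release luminescence · Read-out – signal increase indicating cell lysis · Control set – Clomiphene as positive lysis control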
Each line names hits and unclear results; the compound was inactive in the other large screens.

O=C(CSC1=Nc2ccccc2C2CC=NN12)NCc1ccco1 (centres undefined)	C2C12 statin 98
Cc1ccc(S(=O)(=O)N2CC[C@@H]3[C@H](CO)Nc4ccc(-c5ccccc5F)cc4[C@@H]32)cc1	Cneo AK release 89.8 (no result: Mot1-301 SUMO)
COc1ccccc1C#Cc1ccc([C@H]2[C@@H](C#N)N(C(=O)C3CC3)[C@H]2CO)cc1	none (no result: Mot1-301 SUMO)
COc1ccc(NC(=O)N(C)C[C@H]2OCCCC[C@@H](C)Oc3ccc(NC(=O)c4ccccc4)cc3C(=O)N([C@@H](C)CO)C[C@H]2C)cc1	Cneo AK release 102 (no result: C2C12 statin, Mot1-301 SUMO)
C[C@H]1CN([C@@H](C)CO)C(=O)Cc2cc(NC(=O)Cn3cnnn3)ccc2O[C@H]1CN(C)CC1CCCCC1	none (no result: Mot1-301 SUMO)
CCOC(=O)c1c(N)c(C#N)c2n1CCCCC2	none
CNC[C@H]1Oc2cc(C#CCN(C)C)ccc2S(=O)(=O)N([C@@H](C)CO)C[C@@H]1C	none (no result: Mot1-301 SUMO)
CCC(=O)N[C@@H]1CC[C@H](CCn2cc(C3CC3)nn2)O[C@H]1CO	none (no result: Mot1-301 SUMO)
CC(=O)N(C)C[C@H]1Oc2cc(C#CC3CCCC3)ccc2S(=O)(=O)N([C@H](C)CO)C[C@H]1C	none (no result: Mot1-301 SUMO)
COc1ccc(NC(=O)CN2CCCN(S(=O)(=O)c3ccc(F)cc3)CC2)c(OC)c1	C2C12 statin 94
Cc1nc(SCC(=O)NC(=O)NCc2ccco2)nc(C)c1C	none (no result: C2C12 statin, Cneo AK release)
CC(=O)N1N=C(c2cccs2)CC1c1ccc(Br)cc1 (centres undefined)	none
C/C=C/c1ccc([C@@H]2[C@@H](CNC(=O)C3CCC3)N(C(=O)NCCC)[C@H]2CO)cc1	Cneo AK release 103 (no result: Mot1-301 SUMO)
C[C@H](CO)N1C[C@H](C)[C@@H](CN(C)Cc2ccccc2)OCCCC[C@H](C)Oc2ccc(NS(=O)(=O)c3cccs3)cc2C1=O	none (no result: C2C12 statin, Mot1-301 SUMO)
Cn1cnc2cc(NC(=O)c3ccc(Cl)cc3)ccc21	none
CC(C)N1CCN(c2ccc(OC[C@H]3CO[C@](Cn4cncn4)(c4ccc(Cl)cc4Cl)O3)cc2)CC1	Mot1-301 SUMO 269
Cn1c(CN2CCOCC2)nnc1SCC(=O)NCCc1ccccc1	none
CC(=O)N(C)C[C@@H]1Oc2cc(C3=CCCCC3)ccc2S(=O)(=O)N([C@H](C)CO)C[C@H]1C	none (no result: Mot1-301 SUMO, Cneo AK release)
C[C@@H]1CN([C@H](C)CO)C(=O)c2cc(C#CCN(C)C)cnc2O[C@H]1CN(C)Cc1ccccn1	none (no result: Mot1-301 SUMO)
CCCC(=O)Nc1ccc2c(c1)C(=O)N(C)C[C@H](OC)[C@H](C)CN(Cc1ccncc1)[C@H](C)CO2	none (no result: Mot1-301 SUMO, Cneo AK release)
O=C(c1cccc(F)c1)N1C[C@@H]2[C@H](c3ccccc31)[C@H](CO)N2Cc1cocn1	Cneo AK release 82 (no result: Mot1-301 SUMO)
COc1ccc(CN(CCC#N)C(=S)NC(=O)c2ccccc2)cc1	C2C12 statin 114
C[C@@H]1CN([C@@H](C)CO)C(=O)c2cc(NC(=O)c3ccccc3)ccc2O[C@@H](C)CCCCO[C@@H]1CN(C)C(=O)Nc1ccccc1	none (no result: C2C12 statin, Mot1-301 SUMO)
COc1ccc(NC(=O)N(C)C[C@H]2OCCCC[C@H](C)Oc3ccc(NC(=O)c4ccccc4)cc3C(=O)N([C@H](C)CO)C[C@@H]2C)cc1	none (no result: C2C12 statin, Mot1-301 SUMO)
CC(=O)Nc1ccc(Oc2ccccc2)cc1	none
CC1(OC(=O)c2cccs2)C(=O)C=C2C=C(c3ccsc3)OC=C2C1=O (centres undefined)	none (no result: C2C12 statin, Cneo AK release)
CCSc1nnc(NC(=O)c2c(-c3ccccc3Cl)noc2C)s1	C2C12 statin 126.0
C[C@@H]1CN([C@H](C)CO)C(=O)Cc2cc(NS(=O)(=O)c3ccc(Cl)cc3)ccc2O[C@H]1CN(C)CC1CCCCC1	C2C12 statin 123.6 (no result: Mot1-301 SUMO)
CCCC(=O)Nc1ccc2c(c1)C(=O)N(C)[C@H]1CC[C@H](CC(=O)O)O[C@H]1CO2	none (no result: Mot1-301 SUMO)
CCNC(=S)N/N=C1\CCCCc2ccccc21	none
COc1ccc(-n2cc(CNCCc3ncc(C)[nH]3)c(-c3ccccc3Cl)n2)cc1	none (no result: C2C12 statin)
CCC(C)(C)C1CCc2[nH]nc(C(=O)NC3CCCC3)c2C1 (centres undefined)	none
O=C(c1cc(Cl)ccc1Cl)N1CCN(c2ccccn2)CC1	none
CCCCCCCCC(=O)NNC(=O)c1c(O)c2ccccc2n(CCC)c1=O	Mot1-301 SUMO 311.6 (no result: C2C12 statin, Cneo AK release)
COc1ccc(NC(=O)N2CCCCN3[C@@H](CO)[C@H](c4ccc(-c5ccccc5C)cc4)[C@@H]3C2)cc1	none (no result: C2C12 statin, Mot1-301 SUMO)
C[C@@H]1CN([C@H](C)CO)C(=O)c2cc(-c3cccc(F)c3)cnc2O[C@@H]1CN(C)C(=O)c1cnccn1	none (no result: Mot1-301 SUMO)
CC(C)(C)NC(=O)CN(C(=O)Cn1nnc(-c2ccccc2F)n1)c1cccc2c1CCCC2	C2C12 statin 153 (no result: Mot1-301 SUMO)
C[C@@H]1CN([C@H](C)CO)C(=O)c2cc(NC(=O)NC3CCCCC3)ccc2O[C@@H](C)CCCCO[C@H]1CN(C)C(=O)NC1CCCCC1	none (no result: C2C12 statin, Mot1-301 SUMO)
O=C(N[C@@H]1CC[C@@H](CCNS(=O)(=O)c2ccccc2)O[C@H]1CO)c1cccc(F)c1	none (no result: Mot1-301 SUMO)
O=c1[nH]c(=O)n([C@H]2C[C@H](O)[C@@H](CO)O2)cc1Br	none
COc1ccc(CNC(=O)c2cccs2)cc1	Mot1-301 SUMO 334 (no result: C2C12 statin)
Cc1noc(C)c1S(=O)(=O)Nc1ccc2c(c1)CC(=O)N([C@H](C)CO)C[C@@H](C)[C@H](CN(C)Cc1ccc(Cl)c(Cl)c1)O2	C2C12 statin 86.5 (no result: Mot1-301 SUMO)
C/C=C/c1ccc2c(c1)O[C@@H](CN(C)C(=O)CN1CCOCC1)[C@H](C)CN([C@H](C)CO)S2(=O)=O	none (no result: Mot1-301 SUMO)
O=C(NNC(=O)c1cc(Br)c(Br)s1)c1csc(N2CCOCC2)n1	Mot1-301 SUMO 347 (no result: C2C12 statin, Cneo AK release)
O=C(NCCCN1CCc2ccccc2C1)Nc1ccc(Cl)cc1	C2C12 statin 87
C[C@H](CO)N1C[C@H](C)[C@H](CN(C)C)OCCCC[C@H](C)Oc2ccc(NS(=O)(=O)c3ccc(F)cc3)cc2C1=O	none (no result: Mot1-301 SUMO)
Cc1ccc2c(c1)nc(NCCO)n2C	C2C12 statin 91
C[C@@H]1CN([C@@H](C)CO)C(=O)c2cc(NC(=O)NC3CCCCC3)ccc2O[C@@H](C)CCCCO[C@@H]1CN(C)S(=O)(=O)c1cccs1	none (no result: C2C12 statin, Mot1-301 SUMO)
O=C(NC1CCCCC1)N[C@@H]1CC[C@@H](CCNS(=O)(=O)c2ccc(Cl)cc2)O[C@H]1CO	Cneo AK release 94 (no result: Mot1-301 SUMO)
CC(=O)C[C@@H](O)CC(=O)[C@@H]1OC(=O)CCCCCCCCc2ccccc21	C2C12 statin 125
O=C(N/N=C/c1ccccn1)c1cc(-c2cccc3ccccc23)n[nH]1	none (no result: C2C12 statin, Cneo AK release)
Cc1ccccc1-c1nc(CN2CCC(C(=O)NCCCN3CCCC3)CC2)c(C)o1	none
C[C@H]1CN([C@@H](C)CO)C(=O)Cc2cc(NC(=O)Nc3ccc(C(F)(F)F)cc3)ccc2O[C@@H]1CN(C)Cc1ccc(-c2ccccc2)cc1	none (no result: Mot1-301 SUMO)
O=C(COC(=O)/C=C/c1ccco1)NC1CCCCC1	none

High-throughput results from PubChem.
